Assay results from ChEMBL document CHEMBL5724801, “EUbOPEN Chemogenomics Library - Multiplex” (2024).
Values joined by “and” are separate entries in the source; they are usually repeats but may differ in a detail not shown here. Equal values may be shown once.

System: HEK-293T
Experiment: Multiplex assay against HEK293T
Type: toxicity, cell-based
Settings: human
Outline: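 At seeding, live cells were stained with Hoechst33342, BioTracker Green Microtubule Cytoskeleton Dye, MitoTracker Red and Annexin V Alexa Fluor 680. After compound addition they were imaged on a CQ1 microscope at 37°C and 5% CO2, and CellPathfinder machine-learning gating sorted them into Hoechst high-intensity objects or normal cells, with normal cells further split into healthy, pyknosed or fragmented nuclei and pyknosed cells into mitotic or apoptotic. Tubulin, mitochondrial-mass and membrane-permeability phenotypes are given as per cents of cells with healthy nuclei.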

[1] = 12 h, 1 µM, compound concentration 1 uM
[2] = 12 h, 10 µM, compound concentration 10 uM
[3] = 24 h, 1 µM, compound concentration 1 uM
[4] = 24 h, 10 µM, compound concentration 10 uM
[5] = 48 h, 1 µM, compound concentration 1 uM
[6] = 48 h, 10 µM, compound concentration 10 uM

N#Cc1cc(F)cc(-c2nc(-c3ccc(F)cn3)no2)c1
Population Apoptotic (%) [1]: 38% and 64%
Population Fragmented Nuclei (%) [1]: 10% and 6%
Population Healthy Nuclei (%) [1]: 76% and 77%
Population Hoechst High Intensity Objects (%) [1]: 5% and 8%
Population Membrane Permeable-Phenotype (%) [1]: 0%
Population Mitochondria Different-Phenotype (%) [1]: 41% and 55%
Population Mitotic Cells (%) [1]: 61% and 36%
Population Normal (%) [1]: 95% and 91%
Population Pyknosed Nuclei (%) [1]: 12% and 15%
Population Tubulin-Different-Phenotype (%) [1]: 25% and 22%
Total Cell Count [1]: 280 and 342
Population Apoptotic (%) [2]: 45%
Population Fragmented Nuclei (%) [2]: 10% and 8%
Population Healthy Nuclei (%) [2]: 73% and 77%
Population Hoechst High Intensity Objects (%) [2]: 4% and 10%
Population Membrane Permeable-Phenotype (%) [2]: 0%
Population Mitochondria Different-Phenotype (%) [2]: 51% and 61%
Population Mitotic Cells (%) [2]: 55% and 54%
Population Normal (%) [2]: 95% and 89%
Population Pyknosed Nuclei (%) [2]: 16% and 13%
Population Tubulin-Different-Phenotype (%) [2]: 29% and 22%
Total Cell Count [2]: 383 and 269
Population Apoptotic (%) [3]: 43% and 48%
Population Fragmented Nuclei (%) [3]: 9% and 7%
Population Healthy Nuclei (%) [3]: 77% and 82%
Population Hoechst High Intensity Objects (%) [3]: 6% and 7%
Population Membrane Permeable-Phenotype (%) [3]: 0%
Population Mitochondria Different-Phenotype (%) [3]: 19% and 36%
Population Mitotic Cells (%) [3]: 56% and 51%
Population Normal (%) [3]: 93% and 92%
Population Pyknosed Nuclei (%) [3]: 12% and 9%
Population Tubulin-Different-Phenotype (%) [3]: 12% and 15%
Total Cell Count [3]: 353 and 463
Population Apoptotic (%) [4]: 41% and 39%
Population Fragmented Nuclei (%) [4]: 10%
Population Healthy Nuclei (%) [4]: 74% and 79%
Population Hoechst High Intensity Objects (%) [4]: 4% and 8%
Population Membrane Permeable-Phenotype (%) [4]: 0%
Population Mitochondria Different-Phenotype (%) [4]: 34% and 40%
Population Mitotic Cells (%) [4]: 58% and 60%
Population Normal (%) [4]: 95% and 91%
Population Pyknosed Nuclei (%) [4]: 14% and 9%
Population Tubulin-Different-Phenotype (%) [4]: 18% and 12%
Total Cell Count [4]: 479 and 363
Population Apoptotic (%) [5]: 35% and 27%
Population Fragmented Nuclei (%) [5]: 15% and 11%
Population Healthy Nuclei (%) [5]: 77% and 81%
Population Hoechst High Intensity Objects (%) [5]: 1% and 0%
Population Membrane Permeable-Phenotype (%) [5]: 1%
Population Mitochondria Different-Phenotype (%) [5]: 16% and 18%
Population Mitotic Cells (%) [5]: 64% and 72%
Population Normal (%) [5]: 98% and 99%
Population Pyknosed Nuclei (%) [5]: 6%
Population Tubulin-Different-Phenotype (%) [5]: 11% and 10%
Total Cell Count [5]: 585 and 715
Population Apoptotic (%) [6]: 39% and 48%
Population Fragmented Nuclei (%) [6]: 16%
Population Healthy Nuclei (%) [6]: 75% and 77%
Population Hoechst High Intensity Objects (%) [6]: 1% and 4%
Population Membrane Permeable-Phenotype (%) [6]: 1%
Population Mitochondria Different-Phenotype (%) [6]: 18% and 22%
Population Mitotic Cells (%) [6]: 60% and 51%
Population Normal (%) [6]: 98% and 95%
Population Pyknosed Nuclei (%) [6]: 8% and 5%
Population Tubulin-Different-Phenotype (%) [6]: 9% and 11%
Total Cell Count [6]: 643 and 501

Cc1noc(-c2ccc(-c3ccc(CC(=O)O)cc3)cc2)c1NC(=O)O[C@H](C)c1ccccc1Cl
Population Apoptotic (%) [1]: 29% and 59%
Population Fragmented Nuclei (%) [1]: 7% and 4%
Population Healthy Nuclei (%) [1]: 79% and 77%
Population Hoechst High Intensity Objects (%) [1]: 5% and 11%
Population Membrane Permeable-Phenotype (%) [1]: 0%
Population Mitochondria Different-Phenotype (%) [1]: 38% and 69%
Population Mitotic Cells (%) [1]: 70% and 40%
Population Normal (%) [1]: 94% and 88%
Population Pyknosed Nuclei (%) [1]: 13% and 17%
Population Tubulin-Different-Phenotype (%) [1]: 29% and 28%
Total Cell Count [1]: 403 and 296
Population Apoptotic (%) [2]: 51% and 41%
Population Fragmented Nuclei (%) [2]: 11% and 8%
Population Healthy Nuclei (%) [2]: 68% and 72%
Population Hoechst High Intensity Objects (%) [2]: 7% and 14%
Population Membrane Permeable-Phenotype (%) [2]: 0%
Population Mitochondria Different-Phenotype (%) [2]: 72% and 69%
Population Mitotic Cells (%) [2]: 48% and 58%
Population Normal (%) [2]: 92% and 85%
Population Pyknosed Nuclei (%) [2]: 20% and 18%
Population Tubulin-Different-Phenotype (%) [2]: 65% and 34%
Total Cell Count [2]: 295 and 341
Population Apoptotic (%) [3]: 22% and 40%
Population Fragmented Nuclei (%) [3]: 10% and 9%
Population Healthy Nuclei (%) [3]: 79% and 80%
Population Hoechst High Intensity Objects (%) [3]: 5% and 7%
Population Membrane Permeable-Phenotype (%) [3]: 0%
Population Mitochondria Different-Phenotype (%) [3]: 23% and 42%
Population Mitotic Cells (%) [3]: 77% and 60%
Population Normal (%) [3]: 94% and 92%
Population Pyknosed Nuclei (%) [3]: 9%
Population Tubulin-Different-Phenotype (%) [3]: 17% and 20%
Total Cell Count [3]: 570 and 378
Population Apoptotic (%) [4]: 39% and 32%
Population Fragmented Nuclei (%) [4]: 7% and 9%
Population Healthy Nuclei (%) [4]: 76% and 75%
Population Hoechst High Intensity Objects (%) [4]: 8% and 16%
Population Membrane Permeable-Phenotype (%) [4]: 1% and 0%
Population Mitochondria Different-Phenotype (%) [4]: 58% and 53%
Population Mitotic Cells (%) [4]: 60% and 68%
Population Normal (%) [4]: 91% and 83%
Population Pyknosed Nuclei (%) [4]: 16% and 15%
Population Tubulin-Different-Phenotype (%) [4]: 47% and 38%
Total Cell Count [4]: 352 and 390
Population Apoptotic (%) [5]: 17% and 35%
Population Fragmented Nuclei (%) [5]: 11% and 12%
Population Healthy Nuclei (%) [5]: 82% and 76%
Population Hoechst High Intensity Objects (%) [5]: 4%
Population Membrane Permeable-Phenotype (%) [5]: 1% and 0%
Population Mitochondria Different-Phenotype (%) [5]: 20% and 34%
Population Mitotic Cells (%) [5]: 82% and 64%
Population Normal (%) [5]: 95%
Population Pyknosed Nuclei (%) [5]: 5% and 10%
Population Tubulin-Different-Phenotype (%) [5]: 14% and 21%
Total Cell Count [5]: 930 and 494
Population Apoptotic (%) [6]: 38% and 46%
Population Fragmented Nuclei (%) [6]: 10% and 13%
Population Healthy Nuclei (%) [6]: 79% and 74%
Population Hoechst High Intensity Objects (%) [6]: 6% and 10%
Population Membrane Permeable-Phenotype (%) [6]: 0% and 1%
Population Mitochondria Different-Phenotype (%) [6]: 40% and 35%
Population Mitotic Cells (%) [6]: 61% and 53%
Population Normal (%) [6]: 93% and 89%
Population Pyknosed Nuclei (%) [6]: 10% and 11%
Population Tubulin-Different-Phenotype (%) [6]: 33% and 25%
Total Cell Count [6]: 445 and 508
